Paper PMC5970367 (Chembiochem : a European journal of chemical biology, 2017)
Like-named read-outs stand apart in the source and are kept apart here.

Experiments:
[1] = test system: fluorescein-labelled SLIIb; assay: Reaction rates monitored by agarose gel electrophoresis; assay type: biochemical, hepatitis C virus; conditions: addition of complex to SLIIb
[2] = test system: 5′-fluorescein labeled HCV SLIIb; assay: Reaction kinetics via fluorescence; assay type: biochemical, hepatitis C virus; conditions: pseudo Michaelis-Menten, catalytic efficiency
How it was run: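 Copper–peptide complexes were formed at 1.1:1 peptide:Cu. Each complex was added to 333 nM 5′-fluorescein-SLIIb with 1 mM ascorbic acid and 1 mM H2O2 in 20 mM HEPES (pH 7.4, 100 mM NaCl) at 25 °C. Fluorescence loss was followed at ex 491/em 518 nm and converted to RNA concentration by a calibration curve. Initial velocities were plotted against catalyst concentration and fit to Michaelis–Menten to give KM and kcat. Values are the mean of ≥3 trials.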

[3] = test system: 5′-fluorescein labeled HCV SLIIb; conditions: pseudo Michaelis-Menten, fluorescence, cited from earlier work
[4] = test system: fluorescein-labeled IRES SLIIb; assay: Time-dependent MALDI-TOF mass spectrometry of SLIIb cleavage; assay type: biochemical, hepatitis C virus; conditions: for Initial Rate (%Overhang/min), 2′, 3′-cPO4: overhang 2′,3′-cyclic phosphates; for Initial Rate (%Overhang/min), 2′, 3′-cPO4 / Initial Rate (%Overhang/min), 3′-AL / Initial Rate (%Overhang/min), 3′-OH / Initial Rate (%Overhang/min), 3′-PO4 / Initial Rate (%Overhang/min), 3′-PGA / Initial Rate (%Overhang/min), 3′-PG / Initial Rate (%Overhang/min), 5′-AL / Initial Rate (%Overhang/min), 5′-GemDiol / Initial Rate (%Overhang/min), 5′-OH / Initial Rate (%Overhang/min), 5′-PO4 / Initial Rate (%Overhang/min), 5′-PPA: MALDI-TOF time dependence; for Initial Rate (%Overhang/min), 3′-AL: overhang 3′-aldehyde; for Initial Rate (%Overhang/min), 3′-OH: overhang 3′-hydroxyl; for Initial Rate (%Overhang/min), 3′-PO4: overhang 3′-phosphates; for Initial Rate (%Overhang/min), 3′-PGA: overhang 3′-phosphoglycaldehyde; for Initial Rate (%Overhang/min), 3′-PG: overhang 3′-phosphoglycolate; for Initial Rate (%Overhang/min), 5′-AL: overhang 5′-aldehyde; for Initial Rate (%Overhang/min), 5′-GemDiol: overhang 5′-geminal diol; for Initial Rate (%Overhang/min), 5′-OH: overhang 5′-hydroxyl; for Initial Rate (%Overhang/min), 5′-PO4: overhang 5′-phosphate; for Initial Rate (%Overhang/min), 5′-PPA: overhang 5′-phosphopropenal; for Relative Initial Rate (Normalized Intensity/min × 1000), position A6 / Relative Initial Rate (Normalized Intensity/min × 1000), position A15 / Relative Initial Rate (Normalized Intensity/min × 1000), position A19 / Relative Initial Rate (Normalized Intensity/min × 1000), position A27 / Relative Initial Rate (Normalized Intensity/min × 1000), position A30 / Relative Initial Rate (Normalized Intensity/min × 1000), position C10 / Relative Initial Rate (Normalized Intensity/min × 1000), position C33 / Relative Initial Rate (Normalized Intensity/min × 1000), position G5 / Relative Initial Rate (Normalized Intensity/min × 1000), position G9 / Relative Initial Rate (Normalized Intensity/min × 1000), position G11 / Relative Initial Rate (Normalized Intensity/min × 1000), position G28 / Relative Initial Rate (Normalized Intensity/min × 1000), position U12 / Relative Initial Rate (Normalized Intensity/min × 1000), position U14 / Relative Initial Rate (Normalized Intensity/min × 1000), position U25 / Relative Initial Rate (Normalized Intensity/min × 1000), position U26 / Relative Initial Rate (Normalized Intensity/min × 1000), position U29 / Relative Initial Rate (Normalized Intensity/min × 1000), position U31: 10 μM SLIIb, 10 μM copper-peptide
How it was run: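 Reactions contained 10 μM Fl-SLIIb, 10 μM Cu–peptide, 1 mM ascorbate and 1 mM H2O2, and were sampled at 2–180 min. They were quenched on ice, C18-desalted, and analysed by negative-ion reflectron MALDI-TOF (HPA/ammonium citrate matrix, ≥1000 shots). Peaks with m/z >1500 and S/N >5 were assigned against expected product masses. Products were summed per overhang type and expressed as a fraction at each time point. Initial rate was taken from the linear region (first ~40 min).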

GGHKRFK-Cu [11-Cu]
precipitation from solution on addition to SLIIb [1]: significant precipitation
kcat/KM [2]: 367 M⁻¹ s⁻¹

GGHYrFK-Cu [1-Cu]
Km ([3]; ref 4b): 0.8 ± 0.1 µM
kcat ([3]; ref 4b): 0.00883 ± 0.00033 s⁻¹
kcat/KM ([3]; ref 4b): 11000 M⁻¹ s⁻¹

GGHYRAK-Cu [6-Cu]
kcat/KM [2]: 17 M⁻¹ s⁻¹
Initial Rate (%Overhang/min), 2′, 3′-cPO4 [4]: 0.7 ± 0.1 %Overhang/min
Initial Rate (%Overhang/min), 3′-AL [4]: 0.8 ± 0.1 %Overhang/min
Initial Rate (%Overhang/min), 3′-OH [4]: 0.1 ± 0.1 %Overhang/min
Initial Rate (%Overhang/min), 3′-PO4 [4]: 0.7 ± 0.2 %Overhang/min
Initial Rate (%Overhang/min), 3′-PGA [4]: 0.6 ± 0.1 %Overhang/min
Initial Rate (%Overhang/min), 3′-PG [4]: 1.2 ± 0.1 %Overhang/min
Initial Rate (%Overhang/min), 5′-AL [4]: 0.8 ± 0.1 %Overhang/min
Initial Rate (%Overhang/min), 5′-GemDiol [4]: 0.9 ± 0.3 %Overhang/min
Initial Rate (%Overhang/min), 5′-OH [4]: 1.2 ± 0.3 %Overhang/min
Initial Rate (%Overhang/min), 5′-PO4 [4]: 1.2 ± 0.2 %Overhang/min
Initial Rate (%Overhang/min), 5′-PPA [4]: 1.9 ± 0.1 %Overhang/min
Relative Initial Rate (Normalized Intensity/min × 1000), position A6 [4]: 1.7 ± 0.5 Normalized Intensity/min × 1000
Relative Initial Rate (Normalized Intensity/min × 1000), position A15 [4]: <1 Normalized Intensity/min × 1000
Relative Initial Rate (Normalized Intensity/min × 1000), position A19 [4]: - ^a
Relative Initial Rate (Normalized Intensity/min × 1000), position A27 [4]: - ^a
Relative Initial Rate (Normalized Intensity/min × 1000), position A30 [4]: 2.4 ± 0.3 Normalized Intensity/min × 1000
Relative Initial Rate (Normalized Intensity/min × 1000), position C10 [4]: - ^a
Relative Initial Rate (Normalized Intensity/min × 1000), position C33 [4]: 1.4 ± 0.5 Normalized Intensity/min × 1000
Relative Initial Rate (Normalized Intensity/min × 1000), position G5 [4]: - ^a
Relative Initial Rate (Normalized Intensity/min × 1000), position G9 [4]: - ^a
Relative Initial Rate (Normalized Intensity/min × 1000), position G11 [4]: <1 Normalized Intensity/min × 1000
Relative Initial Rate (Normalized Intensity/min × 1000), position G28 [4]: 2.3 ± 1.6 Normalized Intensity/min × 1000
Relative Initial Rate (Normalized Intensity/min × 1000), position U12 [4]: - ^a
Relative Initial Rate (Normalized Intensity/min × 1000), position U14 [4]: <1 Normalized Intensity/min × 1000
Relative Initial Rate (Normalized Intensity/min × 1000), position U25 [4]: - ^a
Relative Initial Rate (Normalized Intensity/min × 1000), position U26 [4]: - ^a
Relative Initial Rate (Normalized Intensity/min × 1000), position U29 [4]: - ^a
Relative Initial Rate (Normalized Intensity/min × 1000), position U31 [4]: - ^a

GGHYRFK-Cu [3-Cu]
kcat/KM [2]: 23.3 M⁻¹ s⁻¹
Initial Rate (%Overhang/min), 2′, 3′-cPO4 [4]: 0.7 ± 0.3 %Overhang/min
Initial Rate (%Overhang/min), 3′-AL [4]: 0.8 ± 0.1 %Overhang/min
Initial Rate (%Overhang/min), 3′-OH [4]: 1.1 ± 0.5 %Overhang/min
Initial Rate (%Overhang/min), 3′-PO4 [4]: 0.4 ± 0.1 %Overhang/min
Initial Rate (%Overhang/min), 3′-PGA [4]: 0.3 ± 0.1 %Overhang/min
Initial Rate (%Overhang/min), 3′-PG [4]: 0.2 ± 0.1 %Overhang/min
Initial Rate (%Overhang/min), 5′-AL [4]: 0.7 ± 0.1 %Overhang/min
Initial Rate (%Overhang/min), 5′-GemDiol [4]: 0.3 ± 0.1 %Overhang/min
Initial Rate (%Overhang/min), 5′-OH [4]: 2.0 ± 0.6 %Overhang/min
Initial Rate (%Overhang/min), 5′-PO4 [4]: 0.4 ± 0.1 %Overhang/min
Initial Rate (%Overhang/min), 5′-PPA [4]: 0.3 ± 0.1 %Overhang/min
Relative Initial Rate (Normalized Intensity/min × 1000), position A6 [4]: - ^a
Relative Initial Rate (Normalized Intensity/min × 1000), position A15 [4]: - ^a
Relative Initial Rate (Normalized Intensity/min × 1000), position A19 [4]: - ^a
Relative Initial Rate (Normalized Intensity/min × 1000), position A27 [4]: - ^a
Relative Initial Rate (Normalized Intensity/min × 1000), position A30 [4]: - ^a
Relative Initial Rate (Normalized Intensity/min × 1000), position C10 [4]: - ^a
Relative Initial Rate (Normalized Intensity/min × 1000), position C33 [4]: - ^a
Relative Initial Rate (Normalized Intensity/min × 1000), position G5 [4]: - ^a
Relative Initial Rate (Normalized Intensity/min × 1000), position G9 [4]: 1.4 ± 0.3 Normalized Intensity/min × 1000
Relative Initial Rate (Normalized Intensity/min × 1000), position G11 [4]: - ^a
Relative Initial Rate (Normalized Intensity/min × 1000), position G28 [4]: 1.0 ± 0.5 Normalized Intensity/min × 1000
Relative Initial Rate (Normalized Intensity/min × 1000), position U12 [4]: 1.2 ± 0.7 Normalized Intensity/min × 1000
Relative Initial Rate (Normalized Intensity/min × 1000), position U14 [4]: 1.2 ± 0.1 Normalized Intensity/min × 1000
Relative Initial Rate (Normalized Intensity/min × 1000), position U25 [4]: - ^a
Relative Initial Rate (Normalized Intensity/min × 1000), position U26 [4]: - ^a
Relative Initial Rate (Normalized Intensity/min × 1000), position U29 [4]: - ^a
Relative Initial Rate (Normalized Intensity/min × 1000), position U31 [4]: - ^a

GGhyrfk-Cu [2-Cu]
Km ([3]; ref 4d): 7.9 ± 1.2 µM
kcat ([3]; ref 4d): 0.00233 ± 0.00017 s⁻¹
kcat/KM ([3]; ref 4d): 300 M⁻¹ s⁻¹
